Source: ChEMBL document CHEMBL1138034, “Structural studies on bioactive compounds. 40.(1) Synthesis and biological properties of fluoro-, methoxyl-, and amino-substituted 3-phenyl-4H-1-benzopyran-4-ones and a comparison of their antitumor activities with the activities of related 2-phenylbenzothiazoles” (J Med Chem, 2006)
Active and inactive are the calls of the source. The calls are words filed in the database; no cut-off is given here.

Legend:
MDA-MB-468 [1] = test: Cytotoxicity against human MDA-MB-468 cell line at 3 uM in presence of TBDD; assay type: functional, cell-based
In short: (§1)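 MDA-MB-468 cells, 5 × 10³/well, allowed 24 h to adhere, then co-exposed 72 h to isoflavone (final 0.1 nM–100 µM, n = 8) plus TBDD at final 10 nM (n = 4). Viability measured by MTT (400 µg/mL, 4 h, 37 °C), formazan dissolved in DMSO/glycine pH 10.5, absorbance 550 nm.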

MCF7 = test: Antiproliferative activity against human MCF7 cell line; assay type: functional
In short: (§2)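 Cells kept in RPMI 1640 with 2 mM L-glutamine and 10% fetal calf serum, 37 °C, 5% CO₂, passaged twice weekly. 5 × 10³ cells/well allowed 24 h to adhere, then exposed 72 h to compound at final 0.1 nM–100 µM (n = 8). MTT read-out: MTT 400 µg/mL for 4 h at 37 °C, formazan dissolved in DMSO/glycine buffer pH 10.5, absorbance 550 nm; GI50 derived.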

MDA-MB-468 [2] = test: Antiproliferative activity against human MDA-MB-468 cell line in presence of 10 nM TBDD; assay type: functional; in short: as §1
[3] = system: Panel NCI-60 (60 carcinoma cell lines); test: Antiproliferative activity against human NCI60 cell line; assay type: functional
HT-29 = test: Antiproliferative activity against human HT29 cell line; assay type: functional; in short: as §2
HCT-116 = test: Antiproliferative activity against human HCT116 cell line; assay type: functional; in short: as §2
MDA-MB-468 [4] = test: Antiproliferative activity against human MDA-MB-468 cell line; assay type: functional; in short: as §2
MDA-MB-435 = test: Antiproliferative activity against human MDA-MB-435 cell line expressing ARNT splice variant
Cytochrome P450 1A1 = target: T1, Cytochrome P450 1A1 (Homo sapiens, UniProt P04798); test: Inhibition of CYP1A1 by EROD assay; assay type: ADME
T1 sequence (P04798 whole entry): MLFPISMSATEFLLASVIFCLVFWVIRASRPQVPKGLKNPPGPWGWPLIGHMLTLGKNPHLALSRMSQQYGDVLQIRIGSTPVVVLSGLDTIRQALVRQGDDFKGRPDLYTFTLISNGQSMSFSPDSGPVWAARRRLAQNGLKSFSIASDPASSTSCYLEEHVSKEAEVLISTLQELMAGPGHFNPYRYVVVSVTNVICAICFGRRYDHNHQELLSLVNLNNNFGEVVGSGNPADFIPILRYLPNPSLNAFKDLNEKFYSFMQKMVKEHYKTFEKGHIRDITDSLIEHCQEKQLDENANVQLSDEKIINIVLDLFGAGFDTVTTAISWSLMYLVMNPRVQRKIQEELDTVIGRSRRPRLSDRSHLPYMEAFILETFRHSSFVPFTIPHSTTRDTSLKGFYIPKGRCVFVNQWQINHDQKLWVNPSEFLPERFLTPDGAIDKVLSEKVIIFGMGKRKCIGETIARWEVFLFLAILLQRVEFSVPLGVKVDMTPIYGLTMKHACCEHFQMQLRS
In short: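 EROD fluorometric assay. Recombinant CYP1A1 microsomes (0.1 mg/mL) in 100 mM Tris-HCl pH 7.4 with 50 µM MgCl₂ and 100 µM 7-ethoxyresorufin, with compound at 1, 10 or 100 µM. Preincubated 5 min at 37 °C, started with 500 µM NADPH, run 15 min at 37 °C, stopped with ice-cold acetonitrile. Resorufin read at ex 530/em 585 nm against a standard curve; no-microsome and DMSO controls.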

| GI50 (MCF7) [µM] | GI50 (MDA-MB-468 [2]) [µM] | GI50 (HT-29) [µM] | GI50 (HCT-116) [µM] | GI50 (MDA-MB-468 [4]) [µM] | GI50 (MDA-MB-435) [µM] | IC50 (Cytochrome P450 1A1) [µM] | SMILES | Activity (MDA-MB-468 [1]) | GI50 [3] [µM] |
| --- | --- | --- | --- | --- | --- | --- | --- | --- | --- |
| 75.5 | < 1 | 88 | 67.8 | 41.9 |  |  | COc1ccc(-c2coc3c(F)cccc3c2=O)cc1OC | Active | 50 |
| 7.9 |  | 8.6 | 7.2 | 6.4 |  |  | Nc1ccc(-c2coc3cc(F)ccc3c2=O)cc1 |  | 50 |
| 47.2 | < 1 | 31.7 | 26 | 21.6 |  |  | COc1ccc(-c2coc3c(F)c(F)ccc3c2=O)cc1OC |  | 50 |
| < 0.0001 |  | 63 | 16 | < 0.0001 |  |  | Cc1cc(-c2nc3cc(F)ccc3s2)ccc1N |  |  |
| > 100 | < 1 | 88 | > 100 | 29 |  |  | COc1cccc(-c2coc3ccccc3c2=O)c1 |  | 50 |
|  |  |  |  |  |  |  | O=c1c(-c2cccc([N+](=O)[O-])c2)coc2ccccc12 |  | 50 |
| 8.8 |  | 6.1 | 8.5 | 4.8 |  |  | Nc1ccc(-c2coc3ccc(F)cc3c2=O)cc1 |  | 50 |
| 41.5 |  | 22.6 | 39.7 | 17.2 | > 30 |  | COc1ccc(-c2coc3cc(F)c(F)cc3c2=O)cc1OC |  | 50 |
| 60 | 2 |  |  | 1.5 |  |  | O=c1c(-c2ccc3c(c2)OCO3)coc2ccc(F)cc12 |  | 50 |
|  |  |  |  |  |  |  | O=c1c(-c2ccc(Br)cc2)coc2ccccc12 |  | 50 |
| 0.008 |  | 2.6 | 5.4 | < 0.0001 |  |  | COc1ccc(-c2nc3cc(F)ccc3s2)cc1OC |  |  |
| 93.1 | < 1 | 88.2 | 65.3 | 0.9 | > 30 | < 100 | COc1ccc(-c2coc3ccc(F)cc3c2=O)cc1OC |  | 50 |
| 46.7 |  | 7.2 | 8.1 | 6.3 | > 30 |  | COc1ccc(-c2coc3c(F)cc(F)cc3c2=O)cc1OC |  | 50 |
| 64.9 |  | 8.1 | 17.3 | 6 |  |  | Nc1ccc(-c2coc3ccccc3c2=O)cc1 |  | 50 |
| 43.8 |  | 17.6 | 8.5 | 9.9 | > 30 |  | COc1ccc(-c2coc3cc(F)ccc3c2=O)cc1 |  | 50 |
| 88.1 | < 1 | > 100 | > 100 | 66.5 |  |  | COc1ccc(-c2coc3ccccc3c2=O)cc1OC |  | 50 |
|  |  |  |  |  |  | < 100 | COc1ccc(-c2coc3ccc(F)cc3c2=O)cc1 |  | 50 |
| 90.6 | < 1 | 87 | 80.2 | 58.9 |  | < 100 | COc1ccc(-c2coc3cc(F)ccc3c2=O)cc1OC | Active | 50 |
|  |  |  |  |  |  |  | O=c1c(-c2ccc(Cl)cc2)coc2ccccc12 |  | 50 |
